Changes are numbered by the printed parent chain.
Assays:
Conditions in all cases: stereoisomer not certain
[1] = target: T1, Or10j5 (Mus musculus) (UniProt Q62007)
T1 sequence (whole entry): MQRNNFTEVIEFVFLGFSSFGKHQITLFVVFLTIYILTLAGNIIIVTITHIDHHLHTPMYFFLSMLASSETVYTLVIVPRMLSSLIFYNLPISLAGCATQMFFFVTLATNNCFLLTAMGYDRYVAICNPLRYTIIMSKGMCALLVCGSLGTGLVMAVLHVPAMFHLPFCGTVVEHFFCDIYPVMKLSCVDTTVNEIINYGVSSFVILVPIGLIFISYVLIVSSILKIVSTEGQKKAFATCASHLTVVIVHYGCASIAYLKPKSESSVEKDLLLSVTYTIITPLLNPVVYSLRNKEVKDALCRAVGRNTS
How it was run: (§1)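 Each receptor–molecule pair is labelled responsive or non-responsive (inactive) according to whether the original authors judged the measured signal statistically different from baseline. The data were taken from the main text and supplementary material of published papers and checked for typos and inconsistencies. Assay methods differed by source, with transient luciferase assays in mammalian cell lines being common.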

[2] = target: T2, OR9A4 (Homo sapiens) (UniProt Q8NGU2)
T2 sequence (whole entry): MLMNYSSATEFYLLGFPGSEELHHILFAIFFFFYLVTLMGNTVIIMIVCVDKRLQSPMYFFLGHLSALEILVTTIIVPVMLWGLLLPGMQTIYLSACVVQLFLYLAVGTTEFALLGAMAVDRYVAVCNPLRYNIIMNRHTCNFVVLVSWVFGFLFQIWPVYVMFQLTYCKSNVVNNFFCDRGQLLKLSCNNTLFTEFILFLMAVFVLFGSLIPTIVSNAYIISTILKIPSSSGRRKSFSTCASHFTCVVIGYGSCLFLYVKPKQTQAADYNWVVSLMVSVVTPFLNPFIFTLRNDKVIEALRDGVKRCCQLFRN
How it was run: as §1

[3] = target: T3, OR9G1 (Homo sapiens) (UniProt Q8NH87)
T3 sequence (whole entry): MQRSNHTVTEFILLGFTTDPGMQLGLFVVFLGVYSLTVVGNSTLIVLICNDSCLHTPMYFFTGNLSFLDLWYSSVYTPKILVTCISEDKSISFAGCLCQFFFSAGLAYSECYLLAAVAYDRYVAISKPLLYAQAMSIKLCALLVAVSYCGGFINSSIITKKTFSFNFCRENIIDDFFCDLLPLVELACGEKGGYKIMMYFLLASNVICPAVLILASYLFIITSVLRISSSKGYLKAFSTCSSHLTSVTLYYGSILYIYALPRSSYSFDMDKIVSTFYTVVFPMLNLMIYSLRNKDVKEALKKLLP
How it was run: as §1

[4] = target: T4, OR9G4 (Homo sapiens) (UniProt Q8NGQ1)
T4 sequence (whole entry): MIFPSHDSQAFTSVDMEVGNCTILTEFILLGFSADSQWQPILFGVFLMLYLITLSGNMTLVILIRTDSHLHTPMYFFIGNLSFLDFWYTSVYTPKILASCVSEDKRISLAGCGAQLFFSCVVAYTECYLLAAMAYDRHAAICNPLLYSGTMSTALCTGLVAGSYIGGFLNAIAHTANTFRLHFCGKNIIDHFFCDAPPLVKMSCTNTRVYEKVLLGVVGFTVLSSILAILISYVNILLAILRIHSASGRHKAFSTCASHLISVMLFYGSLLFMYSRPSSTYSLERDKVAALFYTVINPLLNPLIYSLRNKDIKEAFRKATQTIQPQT
How it was run: as §1

[5] = system: T5, OR9G4 H6Y N206D V222A
T5 sequence (whole entry): T4 sequence (whole entry) with H6Y, N206D, V222A
How it was run: as §1

[6] = system: T6, OR9G4 N206D V222A
T6 sequence (whole entry): T4 sequence (whole entry) with N206D, V222A
How it was run: as §1

[7] = system: T7, OR9G9
T7 sequence (whole entry): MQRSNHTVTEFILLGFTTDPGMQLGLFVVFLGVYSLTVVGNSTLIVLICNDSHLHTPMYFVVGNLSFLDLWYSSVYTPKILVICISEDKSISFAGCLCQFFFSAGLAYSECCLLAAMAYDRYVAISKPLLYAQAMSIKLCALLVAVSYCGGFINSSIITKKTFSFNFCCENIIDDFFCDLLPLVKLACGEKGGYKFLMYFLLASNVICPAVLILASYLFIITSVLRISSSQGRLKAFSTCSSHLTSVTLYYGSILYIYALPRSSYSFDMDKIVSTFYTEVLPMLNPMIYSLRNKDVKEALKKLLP
How it was run: as §1

[8] = target: T8, OR9I1 (Homo sapiens) (UniProt Q8NGQ6)
T8 sequence (whole entry): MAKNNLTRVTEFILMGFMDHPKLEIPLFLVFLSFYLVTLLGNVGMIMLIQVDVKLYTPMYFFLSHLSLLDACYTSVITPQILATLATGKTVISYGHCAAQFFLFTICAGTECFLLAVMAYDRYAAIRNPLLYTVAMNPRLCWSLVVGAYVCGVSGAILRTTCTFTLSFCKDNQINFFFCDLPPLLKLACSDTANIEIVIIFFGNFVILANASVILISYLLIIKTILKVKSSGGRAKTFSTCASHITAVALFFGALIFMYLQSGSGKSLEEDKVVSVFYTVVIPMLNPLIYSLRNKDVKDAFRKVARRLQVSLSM
How it was run: as §1

[9] = target: T9, OR9K2 (Homo sapiens) (UniProt Q8NGE7)
T9 sequence (whole entry): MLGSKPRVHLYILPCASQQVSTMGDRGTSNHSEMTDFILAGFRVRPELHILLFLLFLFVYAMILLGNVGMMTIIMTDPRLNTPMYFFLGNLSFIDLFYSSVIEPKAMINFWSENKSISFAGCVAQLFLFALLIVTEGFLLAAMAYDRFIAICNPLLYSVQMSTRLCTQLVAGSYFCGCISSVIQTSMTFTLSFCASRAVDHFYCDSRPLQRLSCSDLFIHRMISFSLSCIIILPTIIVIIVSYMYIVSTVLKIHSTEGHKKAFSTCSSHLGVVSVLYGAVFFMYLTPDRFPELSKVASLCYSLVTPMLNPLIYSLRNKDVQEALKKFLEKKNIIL
How it was run: as §1

[10] = system: T10, OR9K2 R207H
T10 sequence (whole entry): T9 sequence (whole entry) with R207H
How it was run: as §1

[11] = target: T11, OR9Q1 (Homo sapiens) (UniProt Q8NGQ5)
T11 sequence (whole entry): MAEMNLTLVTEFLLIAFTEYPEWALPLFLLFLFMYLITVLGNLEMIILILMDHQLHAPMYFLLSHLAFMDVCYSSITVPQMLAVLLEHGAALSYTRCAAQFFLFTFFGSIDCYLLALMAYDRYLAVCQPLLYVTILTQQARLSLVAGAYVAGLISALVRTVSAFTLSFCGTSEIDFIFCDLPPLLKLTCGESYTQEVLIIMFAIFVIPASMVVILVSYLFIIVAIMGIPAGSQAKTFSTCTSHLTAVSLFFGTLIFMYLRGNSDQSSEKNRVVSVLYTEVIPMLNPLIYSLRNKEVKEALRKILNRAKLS
How it was run: as §1

[12] = system: T12, OR9Q1 A83T
T12 sequence (whole entry): T11 sequence (whole entry) with A83T
How it was run: as §1

[13] = target: T13, OR9Q2 (Homo sapiens) (UniProt Q8NGE9)
T13 sequence (whole entry): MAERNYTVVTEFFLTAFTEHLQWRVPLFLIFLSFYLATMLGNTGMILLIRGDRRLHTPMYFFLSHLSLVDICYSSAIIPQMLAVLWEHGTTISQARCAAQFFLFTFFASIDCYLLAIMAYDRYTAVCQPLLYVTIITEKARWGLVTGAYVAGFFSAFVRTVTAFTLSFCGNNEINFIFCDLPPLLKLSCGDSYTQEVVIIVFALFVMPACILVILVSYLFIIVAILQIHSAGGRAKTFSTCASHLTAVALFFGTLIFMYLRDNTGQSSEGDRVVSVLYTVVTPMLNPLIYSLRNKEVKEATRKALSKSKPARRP
How it was run: as §1

[14] = system: T14, OR9Q2 C179R
T14 sequence (whole entry): T13 sequence (whole entry) with C179R
How it was run: as §1

[15] = target: T15, OR9G9 (Homo sapiens) (UniProt P0C7N8)
T15 sequence (whole entry): T7 sequence (whole entry) with G193C
How it was run: as §1

[16] = target: T16, Or5an6 (Mus musculus) (UniProt Q8VFV4)
T16 sequence (whole entry): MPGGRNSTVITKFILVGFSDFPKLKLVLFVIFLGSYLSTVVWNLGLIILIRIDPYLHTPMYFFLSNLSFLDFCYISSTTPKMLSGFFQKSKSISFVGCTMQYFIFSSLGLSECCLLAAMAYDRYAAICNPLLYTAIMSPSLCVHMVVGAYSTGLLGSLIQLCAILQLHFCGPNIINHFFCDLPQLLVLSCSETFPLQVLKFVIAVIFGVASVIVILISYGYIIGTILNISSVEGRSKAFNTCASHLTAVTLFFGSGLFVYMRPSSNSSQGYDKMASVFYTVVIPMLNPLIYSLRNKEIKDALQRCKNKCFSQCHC
How it was run: as §1

[17] = target: T17, Or5k16 (Mus musculus) (UniProt Q7TS48)
T17 sequence (whole entry): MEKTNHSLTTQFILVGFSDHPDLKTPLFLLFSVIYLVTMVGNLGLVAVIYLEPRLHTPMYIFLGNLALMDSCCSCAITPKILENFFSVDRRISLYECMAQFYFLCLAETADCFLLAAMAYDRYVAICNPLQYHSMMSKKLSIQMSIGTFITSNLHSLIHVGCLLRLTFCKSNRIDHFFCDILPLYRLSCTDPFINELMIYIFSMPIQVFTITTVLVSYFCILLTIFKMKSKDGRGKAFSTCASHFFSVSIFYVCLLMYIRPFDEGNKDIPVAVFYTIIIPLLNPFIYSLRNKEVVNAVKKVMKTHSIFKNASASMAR
How it was run: as §1
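Note: active if original authors judged signal statistically different from baseline.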

O=C(O)CCCCCCCCCC(=O)O
odorant receptor agonist call [1]: inactive

CCC1OC(C)=C(O)C1=O (stereo unspecified)
odorant receptor agonist call [2]: inactive
odorant receptor agonist call [3]: inactive
odorant receptor agonist call [4]: inactive
odorant receptor agonist call [5]: inactive
odorant receptor agonist call [6]: inactive
odorant receptor agonist call [7]: inactive
odorant receptor agonist call [8]: inactive
odorant receptor agonist call [9]: inactive
odorant receptor agonist call [10]: inactive
odorant receptor agonist call [11]: inactive
odorant receptor agonist call [12]: inactive
odorant receptor agonist call [13]: inactive
odorant receptor agonist call [14]: inactive

CC1=C(O)C(=O)OC1C (stereo unspecified)
odorant receptor agonist call [2]: inactive
odorant receptor agonist call [3]: inactive
odorant receptor agonist call [4]: inactive
odorant receptor agonist call [5]: inactive
odorant receptor agonist call [6]: inactive
odorant receptor agonist call [7]: inactive
odorant receptor agonist call [8]: inactive
odorant receptor agonist call [9]: inactive
odorant receptor agonist call [10]: inactive
odorant receptor agonist call [11]: inactive
odorant receptor agonist call [12]: inactive
odorant receptor agonist call [13]: inactive
odorant receptor agonist call [14]: inactive

CC(=O)c1c(C)c([N+](=O)[O-])c(C(C)(C)C)c([N+](=O)[O-])c1C
odorant receptor agonist call [2]: inactive
odorant receptor agonist call [3]: inactive
odorant receptor agonist call [4]: inactive
odorant receptor agonist call [15]: inactive
odorant receptor agonist call [8]: inactive
odorant receptor agonist call [9]: inactive
odorant receptor agonist call [11]: inactive
odorant receptor agonist call [13]: inactive
odorant receptor agonist call [16]: active

O=C(O)CCCCBr
odorant receptor agonist call [1]: inactive

CC1=NC(C)C(C)S1 (stereo unspecified)
odorant receptor agonist call [2]: inactive
odorant receptor agonist call [3]: inactive
odorant receptor agonist call [4]: inactive
odorant receptor agonist call [5]: inactive
odorant receptor agonist call [6]: inactive
odorant receptor agonist call [7]: inactive
odorant receptor agonist call [8]: inactive
odorant receptor agonist call [9]: inactive
odorant receptor agonist call [10]: inactive
odorant receptor agonist call [11]: inactive
odorant receptor agonist call [12]: inactive
odorant receptor agonist call [13]: inactive
odorant receptor agonist call [14]: inactive
odorant receptor agonist call [17]: active

Reference: the M2OR odorant receptor database
